# Screening data: PubChem BioAssay, several laboratories
# The entries come from a sample that favours hits as a whole.
# HSF1 activator: increases HSF-1 driven luciferase reporter signal; NIH3T3-HGL HSF-1 luciferase reporter, MG132, 8 h; 100% = twice DMSO control signal; activation, % at 9 µM; actives 1.7% (n = 300,000); AID 504408;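 active = mean replicate activation of at least 50% with a set share of replicates each reaching 50%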;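 note: 0% = median of the neutral control wells and 100% = twice that signal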
# HSF1 inhib: HSF1 inhibition | activity change, negative = inhibition, % at 7.5 µM (by protocol) | actives 0.77% (n = 300,000) | NIH3T3-HGL HSE-luciferase, MG132-induced, luminescence 8 h; hits give low values;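 active = more than half of replicate wells show activity change below -50%, luminescence cut by over half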;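 note: luciferase reports HSF-1 transcriptional activity via heat shock element; 0% = median of DMSO wells and -100% = zero luminescence signal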
# L major viab: Leishmania major promastigote growth inhibition | Leishmania major promastigotes, resazurin fluorescence viability | inhibition, % at 10 µM | actives 9% (n = 200,000) | AID 1063; in the data active = inhibition above about 50%;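 note: promastigotes grown with compound for 44 hours at 28 °C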
# T cruzi repl: T. cruzi replication inhibition; T. cruzi beta-gal in NIH3T3, luminescence, 90 h; inhibition, % (test concentration not listed); actives 1.4% (n = 300,000);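 active = mean inhibition across valid replicates above about 55%, limit read from the data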;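 note: signal also drops with host cell toxicity which is not excluded here; 0% = plate median of DMSO wells and 100% = zero luminescence signal; higher percent means less beta-gal luminescence so fewer parasites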
#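 Assay system: NIH/3T3 fibroblasts plus reporter T. cruzi. Amount: NIH/3T3 cells, 5,000 per well. Buffer or medium: DMEM, 2% fetal bovine serum. Doses: compound pinned at 50 nL/well, DMSO. Schedule: ≥90 h infection period, 3 h prior cell attachment. Signal: luminescent β-galactosidase signal after 60 min lysis. Read-out: parasite load inhibition, %.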
# Hsp70 activator: Hsp70 transcriptional activation, primary screen; actives 0.04% (n = 200,000); HeLa Hsp70 promoter luciferase reporter, luminescence; scaled: vehicle 0, proteasome-inhibitor control 100%; activation, % at 10 µM;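 active = activation above the mean across all tested compounds plus 3 SD, cutoff set per campaign, cut at about 5.5% in these data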;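 note: 100% = MG132 at 30 µM as the positive control and 0% = DMSO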
# * marks the source's active call; other numbers are inactive results; / = not tested or not shown.
SMILES,HSF1 activator,HSF1 inhib,L major viab,T cruzi repl,Hsp70 activator
O=C(CCN1C(=O)/C(=C\c2cccs2)SC1=S)NC1=NCCS1,44,4,-4,-5,0
COc1ccccc1NS(=O)(=O)c1cc(NC(=O)/C=C/c2cccs2)ccc1N1CCOCC1,20,16,99*,27,0
Cn1c(=N)n(CC(=O)c2ccc(Br)s2)c2ccccc21,-35,-26,84*,-8,0
O=S(=O)(c1cccs1)N1CCN(c2ccccc2Cl)CC1,10,1,/,5,/
Cc1ccc(C)c(NC(=S)N2CCC(N(C)CC3CCCO3)CC2)c1 (stereo not given),3,4,91*,-3,0
O=C(COc1ccc(Cl)cc1Cl)N1CCCN(C(=O)COc2ccc(Cl)cc2Cl)CC1,24,8,97*,60*,-1
COc1ccc(CCNC(=O)c2ccc(Cl)c(S(=O)(=O)N(C)c3ccccc3)c2)cc1,-1,13,98*,9,0
COc1cccc(NC(=O)Cn2cnc3sc(C)c(S(=O)(=O)N4CCCCC4)c3c2=O)c1,10,3,10,24,0
O=C(NC1CCCC1)C(c1ccc(Cl)cc1)N1CCc2ccccc21 (stereo not given),-13,13,7,43,0
Brc1ccc2[nH]c3c(N4CCc5ccccc5C4)ncnc3c2c1,58*,44,48,47,0
Cc1cc(Cl)c(S(=O)(=O)N2CCCCCC2)cc1OCC(=O)NC1CCCCC1,10,-2,96*,28,0
C=CCc1ccc(OCC(O)CN2CCc3ccccc3C2)c(OC)c1 (stereo not given),1,3,/,4,/
CN(CC(=O)Nc1ccc(F)c(F)c1F)C(=O)C1CCC1,-14,-1,/,0,/
COc1ccc(C(=O)N2CCC(C(=O)N3CCN(Cc4ccccc4)CC3)CC2)cc1,-16,-3,/,-2,/
COc1ccccc1NS(=O)(=O)c1cccc(C(=O)N/N=C/c2cn(-c3ccccc3)nc2-c2ccccc2)c1,13,9,53*,13,0
CCO[C@H]1OC(C(=O)NCc2ccccc2)=C[C@@H](c2ccc(C(F)(F)F)cc2)[C@@H]1CCCO,-8,-3,53*,10,0
CCOc1ccc(CN2CCNC(=O)C2CC(=O)NCCN2CCOC2=O)cc1 (stereo not given),1,-8,/,-11,/
CCN(CC)CCOc1c(Br)ccc2c1sc1nc3n(c(=O)c12)CCC3,11,-4,80*,21,0
O=C1CC(N(O)C2CC(=O)N(Cc3ccccc3)C2=O)C(=O)N1Cc1ccccc1 (stereo not given),57*,16,1,-17,0
CN1C/C(=C/c2ccsc2)C(=O)/C(=C/c2ccsc2)C1,5,-3,100*,56*,0
C/C(=N\NC(=O)c1ccncc1)C12CC3CC(CC(C3)C1)C2,7,-8,-2,-18,0
OC(COc1ccc(Cl)cc1)CN1CCCCC1 (stereo not given),-1,-1,89*,3,0
CCCc1nnc(SCC(=O)Nc2cccc(C(F)(F)F)c2)o1,-8,12,/,-3,/
COc1ccc(/C=C2\C(=O)N(Cc3ccc(F)cc3)CC(=O)N2Cc2ccccc2)cc1,-4,-6,95*,2,0
COc1ccc(N2CCN(C(CNC(=O)CC(C)(C)C)c3ccc4c(c3)OCO4)CC2)cc1 (stereo not given),1,-1,/,-9,/
SMILES,HSF1 activator,HSF1 inhib,L major viab,T cruzi repl,Hsp70 activator
N=c1n(CCO)c2ccccc2n1Cc1ccccc1Cl,-11,-4,6,-1,0
O=C(NCCc1ccc(Cl)cc1)c1ccc2nccnc2c1,60*,43,/,-13,/
COc1ccc(Nc2nc(N3CCCCC3)c3ccccc3n2)cc1,-23,-7,100*,50,-1
Cc1nonc1-c1csc(N)n1,-14,-7,-3,16,0
O=S(=O)(CCc1nc2ccccc2s1)c1ccc(Cl)cc1,-1,6,-5,-8,0
COc1ccc(CCC(C)NCCc2ccc(Cl)cc2Cl)cc1 (stereo not given),-36,-22,/,42,/
N/C(=N\N=C\c1cccs1)SC1CC(=O)N(c2ccc(Br)cc2)C1=O (stereo not given),11,7,100*,-11,0
CC1CCN(c2nc(/C=C/c3ccccc3)nc3ccccc23)CC1,-7,7,63*,40,0
Cc1[nH]c2ccc(F)cc2c1CCN(Cc1ccncc1)C(=S)Nc1cccc(F)c1,15,1,99*,43,0
COCCC1CCCCN1C(=O)c1cc(COc2ccc(-n3cncn3)cc2)on1 (stereo not given),8,-6,/,-14,/
